The Cmax is the peak of the concentration-time curve.

The nature of data set [1]: Inhibition of OATP-mediated [3H]estradiol-17beta-glucuronide uptake in sandwich-cultured human hepatocytes at 100 uM after 1 day by beta-counting. The data set is classed as ADME, cell-based, Hepatocyte. The procedure, abridged: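 Day-1 human hepatocytes (seeded 350,000 cells/well, medium changed after 1 h) rinsed in HBSS at 37°C. Co-incubated with [3H]-E2 17G (1 µM, 1 min) or [3H]-rosuvastatin (0.5 µM, 1.5 min) plus compound or vehicle. Cells were washed in ice-cold HBSS, lysed in 0.5% Triton X-100, and counted by scintillation. Non-OATP accumulation (100 µM BSP) was subtracted. Results are % vehicle, protein-normalized, as mean ± SEM of three experiments in triplicate.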

In data set [2] the target is T1, Solute carrier organic anion transporter family member 2B1 (Homo sapiens, UniProt O94956).
T1 sequence (O94956 whole entry): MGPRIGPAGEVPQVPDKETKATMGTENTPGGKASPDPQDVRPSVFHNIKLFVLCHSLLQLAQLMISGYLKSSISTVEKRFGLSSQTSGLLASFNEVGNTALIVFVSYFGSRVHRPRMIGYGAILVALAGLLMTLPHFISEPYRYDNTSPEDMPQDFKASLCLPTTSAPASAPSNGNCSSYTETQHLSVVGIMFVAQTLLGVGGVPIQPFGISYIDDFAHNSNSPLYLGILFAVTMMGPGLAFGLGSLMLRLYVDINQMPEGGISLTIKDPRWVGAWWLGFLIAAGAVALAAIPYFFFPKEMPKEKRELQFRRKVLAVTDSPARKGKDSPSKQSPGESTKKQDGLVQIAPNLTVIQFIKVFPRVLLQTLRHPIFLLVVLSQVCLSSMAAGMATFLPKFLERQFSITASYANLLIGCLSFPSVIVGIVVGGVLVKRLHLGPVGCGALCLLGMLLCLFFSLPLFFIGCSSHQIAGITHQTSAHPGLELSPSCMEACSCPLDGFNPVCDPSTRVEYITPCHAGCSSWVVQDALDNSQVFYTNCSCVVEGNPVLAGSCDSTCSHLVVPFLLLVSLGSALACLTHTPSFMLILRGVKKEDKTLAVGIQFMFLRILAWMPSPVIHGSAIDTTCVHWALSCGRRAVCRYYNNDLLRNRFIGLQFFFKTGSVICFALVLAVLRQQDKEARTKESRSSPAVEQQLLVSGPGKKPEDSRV
Nature of the data set: Inhibition of OATP2B1 (unknown origin) expressed in MDCK2 cells assessed as reduction of [3H]estrone-3-sulfate uptake after 3 mins by beta-counting in presence of OATP inhibitor BSP. The data set is classed as ADME, cell-based. The note with it: mdck-ii, 0.05 h.

Data set [3] addresses T1, Solute carrier organic anion transporter family member 2B1. Description: Inhibition of OATP2B1 (unknown origin) expressed in MDCK2 cells assessed as reduction of [3H]estrone-3-sulfate uptake at 10 uM after 3 mins by beta-counting. The note with it: mdck-ii, 0.05 h. In kind it is ADME, cell-based. The procedure, abridged:
(§1)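 Confluent cells were washed in PBS, then given 1 µM [3H]-E2 17G (OATP1B1, OATP1B3 HEK293) or 1 µM [3H]-E1S (OATP2B1 MDCKII) with 10 µM compound in HBSS pH 7.4 for 3 min at 37°C. Uptake into mock or parental cells was subtracted after protein normalization. Results are % vehicle, mean ± SD of at least three experiments in triplicate.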

The nature of data set [4]: Ratio of fCmax in portal vein of patient with chronic noncirrhotic HCV infection at 140 mg to IC50 for OATP1B1 (unknown origin) expressed in HEK293 cells. Further details: species or system Homo sapiens; call rule not given here.
Data set [5] can be described thus: fCmax in portal vein of patient with chronic noncirrhotic HCV infection at 700 mg. In kind it is ADME. The note with it: human.
Data set [6] in a line: Inhibition of OATP-mediated [3H]rosuvastatin uptake in sandwich-cultured human hepatocytes at 100 uM after 8 days by beta-counting. In kind it is ADME, cell-based, Hepatocyte. The procedure, abridged: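 Hepatocytes were overlaid with Matrigel (0.25 mg/ml) on day 1 and cultured to day 8 in ITS/0.1 µM dexamethasone medium, changed daily. Uptake of [3H]-E2 17G (1 µM, 1 min) or [3H]-rosuvastatin (0.5 µM, 1.5 min) was run at 37°C in HBSS with compound or vehicle. The BSP (100 µM) accumulation was subtracted, and the OATP-mediated uptake was expressed as % vehicle, normalized to BCA protein and corrected with cell-free wells.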

Data set [7] in a line: Cmax in patient with chronic noncirrhotic HCV infection at 700 mg. In kind it is ADME, organism-based. The note with it: human, in vivo. Further details: dose 700 mg.
A short description of data set [8]: Unbound fraction in human plasma. The data set is classed as ADME, cell-free.
Data set [9] can be described thus: Ratio of fCmax in portal vein of patient with chronic noncirrhotic HCV infection at 700 mg to IC50 for OATP1B3 (unknown origin) expressed in HEK293 cells. Further details: species or system Homo sapiens.
Data set [10] addresses T2, Solute carrier organic anion transporter family member 1B1 (Homo sapiens, UniProt Q9Y6L6).
T2 sequence (Q9Y6L6 whole entry): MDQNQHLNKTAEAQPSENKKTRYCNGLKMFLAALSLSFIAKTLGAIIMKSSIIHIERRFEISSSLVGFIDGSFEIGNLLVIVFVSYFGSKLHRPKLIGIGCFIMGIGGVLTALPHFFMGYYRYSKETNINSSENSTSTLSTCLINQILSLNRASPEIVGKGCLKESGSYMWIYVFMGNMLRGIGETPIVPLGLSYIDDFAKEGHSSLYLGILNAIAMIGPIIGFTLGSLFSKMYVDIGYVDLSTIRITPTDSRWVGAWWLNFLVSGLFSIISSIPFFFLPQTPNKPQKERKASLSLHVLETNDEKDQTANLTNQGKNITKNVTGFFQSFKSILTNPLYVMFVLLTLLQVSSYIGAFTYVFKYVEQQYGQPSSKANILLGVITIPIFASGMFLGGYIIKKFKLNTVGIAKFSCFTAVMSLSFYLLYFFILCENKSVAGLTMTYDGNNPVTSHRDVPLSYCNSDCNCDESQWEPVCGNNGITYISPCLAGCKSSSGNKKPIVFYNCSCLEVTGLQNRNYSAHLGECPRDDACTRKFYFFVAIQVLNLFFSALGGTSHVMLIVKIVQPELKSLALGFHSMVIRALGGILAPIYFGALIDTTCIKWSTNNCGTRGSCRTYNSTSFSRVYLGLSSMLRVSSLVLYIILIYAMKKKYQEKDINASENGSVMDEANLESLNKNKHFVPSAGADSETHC
Nature of the data set: Inhibition of OATP1B1 (unknown origin) expressed in HEK293 cells assessed as reduction of [3H]estradiol-17beta-glucuronide uptake at 10 uM after 3 mins by beta-counting. In kind it is ADME, cell-based. The note with it: hek293, 0.05 h. The procedure, abridged: as §1

Data set [11] is described as follows: Protein binding in rat. In kind it is ADME, organism-based. The note with it: in vivo, read-out: PB (converted).
Data set [12] in a line: Ratio of fCmax in portal vein of patient with chronic noncirrhotic HCV infection at 140 mg to IC50 for OATP2B1 (unknown origin) expressed in HEK293 cells. On the set-up: species or system Homo sapiens.

`COc1cc([C@H]2Oc3cc([C@H]4Oc5cc(O)cc(O)c5C(=O)[C@@H]4O)ccc3O[C@@H]2CO)ccc1O` [SILYBIN A]: the “inhibition (INH)” value in data set [1] is recorded as “Active”; in data set [2], “Not Active”; in data set [3], “Active”; in data set [6], “Active”; in data set [10], “Active”. Moreover, the Ratio in data set [4] is 0.004; in data set [9], 0.08; in data set [12] it was 0.01. The compound further gave a fCmax in data set [5] of 0.22 µM. The Cmax in [7] turned out to be 580 ng/mL. Further, the fraction unbound was 0.05 in [8] and 0.3 in data set [11].
In the case of `COc1cc([C@@H]2Oc3cc([C@H]4Oc5cc(O)cc(O)c5C(=O)[C@@H]4O)ccc3O[C@H]2CO)ccc1O` [SILYBIN B], the “inhibition (INH)” value in [1] is on record as “Active”; in data set [2], “Not Active”; in data set [3], “Active”; in data set [6], “Active”; in [10] it was “Active”. The Ratio worked out at 0.02 in data set [4], 0.14 in [9] and 0.16 in data set [12]. In data set [5], this compound yielded a fCmax of 0.7 µM. Also, the Cmax in [7] is 220 ng/mL. Moreover, the figures for the fraction unbound in data set [8] and in data set [11] were 0.05 and 0.3, respectively.

Source of the values: ChEMBL document CHEMBL3526004, “Interaction of silymarin flavonolignans with organic anion-transporting polypeptides” (Drug Metab Dispos, 2013).
